In ChEMBL document CHEMBL1773005, “The antibacterial ent-eusynstyelamide B and eusynstyelamides D, E, and F from the Arctic bryozoan Tegella cf. spitzbergensis” (J Nat Prod, 2011):
Values after ≈ are worked out from the molar mass of the structure shown.

Legend:
Pseudomonas aeruginosa = experiment: Antibacterial activity against Pseudomonas aeruginosa ATTC 27853 after 24 hrs by microtiter plate assay; assay type: functional; details: ATTC 27853, 24 h
How it was run: (§1)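 Log-phase cultures grown at 37 C in Mueller Hinton broth, diluted to about 5 × 10^5 cells per well, then mixed 1:1 with compound dissolved in water. Growth followed by continuous optical density reading. MIC taken as the lowest concentration giving no OD change after 24 h at 37 C. Tested in duplicate over 2–100 μg/mL; cecropin B (25 μM) served as positive control.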

A2058 = experiment: Anticancer activity against human A2058 cells after 72 hrs by CellTiter-96 cell viability assay; assay type: functional, cell-based; details: A2058, 72 h
How it was run: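 A-2058 melanoma cells in exponential growth were seeded, incubated 24 h at 37 C, then exposed to compounds for 72 h. Viability was read by CellTiter96 reagent, 1 h colour development, absorbance at 485 nm. Duplicates over 2–100 μg/mL; IC50 determined.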

Escherichia coli = experiment: Antibacterial activity against Escherichia coli ATCC 25922 after 24 hrs by microtiter plate assay; assay type: functional; details: ATCC 25922, 24 h; how it was run: as §1
Staphylococcus aureus [1] = experiment: Antibacterial activity against methicillin-resistant Staphylococcus aureus ATCC 33591 after 24 hrs by microtiter plate assay; assay type: functional; details: ATCC 33591, 24 h
How it was run: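 Log-phase bacteria at about 5 × 10^5 cells per well in Mueller Hinton broth, 37 C, were mixed with compounds dissolved in water, 2–100 μg/mL, in duplicate. Optical density was monitored continuously. MIC was taken as the lowest concentration giving no change in optical density after 24 h. Cecropin B (25 μM) served as positive control.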

Candida albicans = experiment: Antifungal activity against Candida albicans ATCC 10231 after 48 hrs by microscopy; assay type: functional; details: ATCC 10231, 48 h
How it was run: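 Yeast grown on potato dextrose agar with 2% glucose at room temperature, suspended in potato dextrose broth and counted in a Bürker chamber. Spores at 2 × 10^5/mL final were mixed with compounds dissolved in water and incubated at 37 C. MIC was the lowest concentration with no visible growth at 48 h, scored microscopically. Duplicates over 2–100 μg/mL; cecropin B (6.25 μM) as positive control.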

Staphylococcus aureus [2] = experiment: Antibacterial activity against Staphylococcus aureus ATTC 9144 after 24 hrs by microtiter plate assay; assay type: functional; details: ATTC 9144, 24 h; how it was run: as §1
[3] = tested on: Corynebacterium glutamicum; experiment: Antibacterial activity against Corynebacterium glutamicum ATTC 13032 after 24 hrs by microtiter plate assay; assay type: functional; details: ATTC 13032, 24 h; how it was run: as §1

Structure (SMILES) | MIC (Pseudomonas aeruginosa) [µg/mL] | IC50 (A2058) [µM] | MIC (Escherichia coli) [µg/mL] | MIC (Staphylococcus aureus [1]) [µg/mL] | MIC (Candida albicans) [µg/mL] | MIC (Staphylococcus aureus [2]) [µg/mL] | MIC [3] [µg/mL]
NCCCCNC(=O)[C@@]1(O)[C@H](c2c[nH]c3cc(Br)ccc23)[C@@](O)(Cc2c[nH]c3cc(Br)ccc23)C(=O)N1CCCCN [EUSYNSTYELAMIDE D] | 25 (≈ 35.5 µM) | 57 | 12.5 (≈ 17.7 µM) | 20 (≈ 28.4 µM) | 50 (≈ 71 µM) | 12.5 (≈ 17.7 µM) | 12.5 (≈ 17.7 µM)
N=C(N)NCCCCNC(=O)[C@@]1(O)[C@H](c2c[nH]c3cc(Br)ccc23)[C@@](O)(Cc2c[nH]c3cc(Br)ccc23)C(=O)N1CCCCN [EUSYNSTYELAMIDE F] | 12.5 (≈ 16.7 µM) |  | 12.5 (≈ 16.7 µM) | > 50 | 50 (≈ 67 µM) | 6.25 (≈ 8.37 µM) | 6.25 (≈ 8.37 µM)
N=C(N)NCCCCN1C(=O)[C@](O)(Cc2c[nH]c3cc(Br)ccc23)[C@@H](c2c[nH]c3cc(Br)ccc23)[C@]1(O)C(=O)NCCCCN [EUSYNSTYELAMIDE E] | 25 (≈ 33.5 µM) | 114 | 12.5 (≈ 16.7 µM) | 20 (≈ 26.8 µM) | 100 (≈ 134 µM) | 12.5 (≈ 16.7 µM) | 12.5 (≈ 16.7 µM)
